Consider eight compounds from publication PMC3403534 (Journal of Biomolecular Screening, 2009).

As usually defined, the pIC50 is −log10 of the IC50, conventionally taken in molar units.

pIC50: −log10 of the molar value. Read-outs that look alike come from different tables or passages of the source.

Experiment [1] addresses T1, TNAP (Homo sapiens, UniProt P05186).
T1 sequence (P05186 18-501 limits assumed): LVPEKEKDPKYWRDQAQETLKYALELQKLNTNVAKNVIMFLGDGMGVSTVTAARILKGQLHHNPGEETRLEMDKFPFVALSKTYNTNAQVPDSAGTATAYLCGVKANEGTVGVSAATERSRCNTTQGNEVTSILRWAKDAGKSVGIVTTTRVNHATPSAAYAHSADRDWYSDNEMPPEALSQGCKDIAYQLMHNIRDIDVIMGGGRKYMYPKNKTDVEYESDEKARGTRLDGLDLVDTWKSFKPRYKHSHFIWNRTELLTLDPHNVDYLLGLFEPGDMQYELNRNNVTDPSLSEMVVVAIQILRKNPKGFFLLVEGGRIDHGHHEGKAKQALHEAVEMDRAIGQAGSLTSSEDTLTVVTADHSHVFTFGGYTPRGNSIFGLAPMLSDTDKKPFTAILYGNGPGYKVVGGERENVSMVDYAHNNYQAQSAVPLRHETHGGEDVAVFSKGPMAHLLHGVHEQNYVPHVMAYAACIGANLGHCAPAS
The note with it: ref Fishman and Sie, 1971; Van Belle, 1976; Farley et al., 1980; cited from earlier work.

Experiment [2] has as its target T1, TNAP. The experiment is described as follows: Luminescent TNAP assay with CDP-star substrate. The experiment is classed as biochemical.
In experiment [3] the target is T1, TNAP. The format is biochemical. Particulars: for MOI vs CDP*: mode of inhibition with respect to CDP-star (UC uncompetitive, C competitive); for MOI vs DEA: mode of inhibition with respect to DEA (C competitive, NC non-competitive).
The target in the next experiment is PLAP (Homo sapiens, UniProt P05187). The experiment in a line: Luminescent PLAP selectivity assay. The experiment is classed as biochemical. The note with it: read-out: SDCCG panel IC50 PLAP, 85 µM CDP-star. The gist of the method: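 Run as an analogue of the luminescent TNAP assay: CDP-star held at the PLAP Km. The TNAP version used 100 mM DEA-HCl pH 9.8, 1 mM MgCl2 and 20 uM ZnCl2, with luminescence read after 30 min at room temperature. Percent inhibition was computed against negative and positive control wells. Dose-response data were fitted to the Hill equation for IC50, excluding nephelometrically precipitating concentrations.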

Another experiment concerns the target T2, IAP (Homo sapiens, UniProt P09923).
T2 sequence (P09923 20-503 limits assumed): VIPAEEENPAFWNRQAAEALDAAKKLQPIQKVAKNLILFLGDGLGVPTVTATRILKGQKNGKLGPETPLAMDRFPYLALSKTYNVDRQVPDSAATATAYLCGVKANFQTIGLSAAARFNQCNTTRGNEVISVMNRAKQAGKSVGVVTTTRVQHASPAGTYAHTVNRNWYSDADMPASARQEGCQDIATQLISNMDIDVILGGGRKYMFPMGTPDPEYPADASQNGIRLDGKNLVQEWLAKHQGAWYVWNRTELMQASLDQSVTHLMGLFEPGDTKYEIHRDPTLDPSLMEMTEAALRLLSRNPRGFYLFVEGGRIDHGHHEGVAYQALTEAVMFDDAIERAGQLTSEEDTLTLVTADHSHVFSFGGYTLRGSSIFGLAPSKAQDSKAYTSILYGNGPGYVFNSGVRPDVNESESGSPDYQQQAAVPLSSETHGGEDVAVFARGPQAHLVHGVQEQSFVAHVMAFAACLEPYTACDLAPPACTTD
The experiment in a line: Luminescent IAP selectivity assay. The experiment is classed as biochemical. The note with it: read-out: SDCCG panel IC50 IAP, […] CDP-star.

The target of experiment [4] is T1, TNAP. The experiment is described as follows: Colorimetric TNAP assay, pNPP substrate, absorbance at 405 nm. The experiment is classed as biochemical. Particulars: colorimetric assays, 1 M DEA, compared with luminescent assay.
Setting [5] is: read-out: IC50 SAR-Lumi, dry powder compounds, 100 mM DEA.
[6] abbreviates: read-out: SDCCG panel IC50 TNAP.

Chain of PLAP (P05187 23-506 limits assumed): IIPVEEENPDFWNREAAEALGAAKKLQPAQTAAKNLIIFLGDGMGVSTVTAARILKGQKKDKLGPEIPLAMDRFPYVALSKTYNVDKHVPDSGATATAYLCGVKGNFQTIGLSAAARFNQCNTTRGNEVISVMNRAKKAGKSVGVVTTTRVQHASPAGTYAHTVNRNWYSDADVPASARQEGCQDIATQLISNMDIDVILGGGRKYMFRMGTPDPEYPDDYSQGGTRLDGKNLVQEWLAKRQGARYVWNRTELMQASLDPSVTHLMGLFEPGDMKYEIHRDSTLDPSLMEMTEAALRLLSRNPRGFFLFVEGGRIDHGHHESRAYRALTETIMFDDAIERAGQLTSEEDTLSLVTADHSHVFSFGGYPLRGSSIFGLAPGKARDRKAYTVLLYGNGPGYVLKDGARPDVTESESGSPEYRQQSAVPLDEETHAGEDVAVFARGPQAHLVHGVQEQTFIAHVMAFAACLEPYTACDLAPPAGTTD

Consider `NC(N)=NCCCC[C@H](N)C(=O)O` [L-homoarginine], for which the “Mode of inhibition of TNAP by known inhibitors” value at TNAP [1] is recorded as “inhibited uncompetitively”.
For `O=C(O)c1cc(-c2ccccc2Cl)n[nH]1` [MLS-0005718], the pIC50 was 6.13 on TNAP [2] (setting [5]), 6.13 at TNAP [2] (setting [6]), less than 4.00 at PLAP and 4.36 on IAP. The “MOI vs CDP*” value on TNAP [3] is recorded as “competitive with CDP-star”. On TNAP [3], the “MOI vs DEA” value is listed as “competitive mechanism”.
Regarding `c1ccc([C@H]2CN3CCSC3=N2)cc1` [levamisole], the “Mode of inhibition of TNAP by known inhibitors” value at TNAP [1] is “inhibited uncompetitively”.
With `COc1ccc(C)cc1S(=O)(=O)Nc1cccnc1` [MLS-0010847], the pIC50 at TNAP [2] (setting [5]) is 6.03; on TNAP [2] (setting [6]), 6.03; at PLAP, less than 4.00; at IAP, less than 4.00.
Consider `COc1ccc(OC)c(S(=O)(=O)Nc2cnc3ccccc3c2)c1` [MLS-0038949], for which the pIC50 at PLAP was less than 4.00.
For the compound `O=C1C2CC=CCC2C(=O)N1c1n[nH]c(Cc2ccccc2)n1` (stereo not shown) [MLS-0067142], the pIC50 was 6.73 on TNAP [2] (setting [5]), 6.73 on TNAP [2] (setting [6]), 5.50 on PLAP and 6.27 on IAP. Further, on TNAP [3], the “MOI vs CDP*” value was “competitive with CDP-star”. Further, the “MOI vs DEA” value at TNAP [3] is “competitive mechanism”.
As for `O=c1cc(-c2cccc3ccccc23)[nH][nH]1` [MLS-0039961], the pIC50 is 5.34 at TNAP [2] (setting [5]), less than 4.00 on PLAP and less than 4.00 on IAP. For the same compound, the “MOI vs CDP*” value at TNAP [3] was “competitive with CDP-star”. Further, the “MOI vs DEA” value at TNAP [3] is “non-competitive”.
Take `COc1ccc(OC)c(S(=O)(=O)Nc2ccc(O)c(Sc3ncn[nH]3)c2)c1` [MLS-0043574]: the “Activity in the colorimetric assay” value on TNAP [4] was “inactive”.
